TCR-CD3 inh: inhibitors of human TCR-CD3 interaction; TAMRA-labeled TCR probe fluorescence, biochemical; hit rate 0.37% among 360,000; inhibition, % at 9.4 µM; in the data active = inhibition above about 19%;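 note: recombinant mutant TCR 2C K166C tagged with TAMRA read by polarization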
DDE Tn6 FP inh: inhibitors of Tn6 peptide binding to human fibrin DD(E); hit rate 0.21% among 370,000; Fibrin DD(E) TRITC-Tn6 fluorescence polarization displacement; P02675; inhibition, % at 8.3 µM;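 active = inhibition above a per-campaign cutoff: mean of compounds within control limits plus 3 SD, cut at about 15% in these data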
mABHD4 FP: inhibitors of mouse ABHD4; inhibition, % at 8.92 µM; Q8VD66; purified mABHD4, FP-Rh probe fluorescence polarization; hit rate 0.54% among 370,000; AID 720543;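 active = inhibition exceeding the mean over every tested compound plus 3 SD, cut at about 30% in these data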
Target sequence (Q8VD66 whole entry, looked up): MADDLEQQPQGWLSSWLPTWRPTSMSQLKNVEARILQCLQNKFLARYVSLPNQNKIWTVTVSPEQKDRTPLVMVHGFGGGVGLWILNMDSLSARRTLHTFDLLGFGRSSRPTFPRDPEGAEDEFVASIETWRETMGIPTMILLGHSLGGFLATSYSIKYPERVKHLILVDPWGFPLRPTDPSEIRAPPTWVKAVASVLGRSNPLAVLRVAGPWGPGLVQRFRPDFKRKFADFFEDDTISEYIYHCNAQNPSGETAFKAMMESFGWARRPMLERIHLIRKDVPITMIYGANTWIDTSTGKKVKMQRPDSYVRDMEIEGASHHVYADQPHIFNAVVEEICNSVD
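Test system: mABHD4 protein | Buffer or medium: HEPES pH 7.0 buffer, 150 mM NaCl, 0.01% Pluronic F-127 | Probe or stimulus: FP-Rh fluorescent activity-based probe, added after compound pre-incubation | Timing: Pre-incubation 45 min, probe exposure 60 min, at 25 °C | Technique: Fluorescence polarization, excitation 525 nm, emission 598 nm, BODIPY TMR filters | Repeats: Single well per compound (singlicate)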
SIAE primary: inhibitors of human sialic acid acetylesterase SIAE. hit rate 0.69% among 370,000. inhibition, % at 9.66 µM. SIAE FP-Rh probe binding, fluorescence polarization. Q9HAT2;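 active = inhibition above a cutoff: mean of compounds within the control limits plus 3 SD of those, cut at about 17% in these data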
HTRA1 inhibitor: HTRA1 (human) protease inhibition. inhibition, % at 5.96 µM. Q92743. recombinant HTRA1, FP-rhodamine activity-based probe, fluorescence polarization. hit rate 0.5% among 340,000; in the data active = inhibition above about 36%
DDE Tn7 FP inh: inhibitors of Tn7 peptide binding to human fibrin DD(E); hit rate 0.13% among 370,000; inhibition, % at 8.3 µM; FP displacement of FITC-Tn7 peptide from fibrin DD(E); 0% = median of compound wells per plate; P02675;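 active = inhibition above the mean of compounds falling within the control limits plus 3 SD of them, cut at about 14% in these data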
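Test system – human fibrin DD(E) · Times – 10 min preincubation, 3 h with tracer, room temperature · Detection – fluorescence polarization of the labelled Tn7 tracer · Measure – percent inhibition normalized to high-control wells · Benchmarks – high control wells with 10 µM unlabelled Aha-Tn7 peptide (full inhibition) · Repeats – singlicate testing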
SIAE inh conf: confirmation of human SIAE inhibitors. shares compounds with SIAE primary. SIAE FP-Rh activity-based probe, fluorescence polarization. inhibition, % at 9.66 µM. hit rate 13% among 2,300;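 active = mean inhibition of the replicates above the hit cutoff set in the primary screen, cut at about 17% in these data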;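 note: inhibitors lower polarization as more probe stays unbound to SIAE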
Numbers stand for hits; . = inactive; / = no result shown. Sampled rows, rich in hits. Any-hit rate of the full collection: about 1.8%.

SMILES	TCR-CD3 inh	DDE Tn6 FP inh	mABHD4 FP	SIAE primary	HTRA1 inhibitor	DDE Tn7 FP inh	SIAE inh conf
COc1cc(C(C(=O)NC(C)(C)C)N(C(=O)CNC(=O)c2cccs2)c2ccccc2)cc(OC)c1OC (configuration not stated)	.	.	.	.	.	.	/
CS(=O)(=O)N(Cc1ccc(C(=O)NN=C2CCCC2)cc1)c1ccccc1	.	.	.	.	.	.	/
COc1cc(/C=N/Nc2nc3ccccc3s2)ccc1OC(=O)c1ccccc1F	.	.	.	21	.	.	.
Cc1ccccc1NC(=O)N(C)[C@H]1C[C@H]2c3[nH]c4c(-c5ccccc5)cccc4c3CCN2C[C@H]1[C@H](C)O	/	.	.	.	/	.	/
Cc1cccc(NC(=S)NC(=O)/C=C/c2ccco2)c1	.	.	.	.	.	.	/
O=C(N[C@H](Cc1ccccc1)C(=O)N1CCN(CC(=O)N2CCCC2)CC1)[C@H]1O[C@@H](n2ccc(=O)[nH]c2=O)[C@H](O)[C@@H]1O	.	.	.	47.2	/	.	42.9
COc1ccc(NC(=O)CSc2nnc(-c3n[nH]c4c3CCC4)n2N)cc1OC	/	.	.	.	/	.	/
C=CCNC(=O)c1ccc(OC2CCN(S(=O)(=O)N(C)C)CC2)cc1	.	.	.	.	.	.	/
CCN1CCN(Cc2ccc(NC(=O)c3ccc(C)c(NC(=O)C(=O)c4c[nH]c5ccccc45)c3)cc2C(F)(F)F)CC1	.	.	.	.	.	.	/
Cc1cc(-c2csc(NC(=O)c3ccc(=O)[nH]c3)n2)c(C)n1Cc1ccccc1	.	.	.	26	.	.	.
CCN(CC)S(=O)(=O)c1ccc(C(=O)NCCSc2c[nH]c3ccccc23)cc1	.	.	.	18.9	.	.	.
Nc1ncnc2c1ncn2[C@@H]1O[C@H](C(=O)N[C@@H](CCc2ccccc2)C(=O)N2CCN(C(=O)N3CCOCC3)CC2)[C@@H](O)[C@H]1O	.	.	.	69.6	/	.	73.3
CCOc1ccc(N(CC(=O)Nc2c(C)n(C)n(-c3ccccc3)c2=O)S(=O)(=O)c2ccc3c(c2)N(C(=O)C2CCC2)CC3)cc1	/	.	.	.	/	.	/
CC(=O)Nc1ccc(C(=O)OCC(=O)c2cccc([N+](=O)[O-])c2)cc1	.	.	.	.	.	.	/
CC(C(=O)N1CCCCC1)N1C(=O)c2ccccc2C1=O (configuration not stated)	.	.	.	.	.	.	/
COc1ccc(-c2nc(C(=O)O)cs2)cc1OC	.	.	.	.	.	.	/
COc1ccc(-n2nnc3c(=O)n(CC(=O)Nc4cc(C)on4)cnc32)cc1OC	.	.	.	23.8	.	.	.
O=C(Nc1ccccc1)Nc1nnc([C@@H]2C[C@H](O)[C@@H](CO)O2)s1	.	.	.	47	/	.	.
O=[N+]([O-])c1cc([N+](=O)[O-])c2nonc2c1Nc1ccccc1O	.	.	.	.	.	.	/
COc1ccc(N2C(=O)c3cccc4c(N(C)CCO)ccc(c34)C2=O)cc1	.	.	.	.	.	.	/
O=C(NCCCN1CCOCC1)c1ccc(S(=O)(=O)Nc2ccccc2F)cc1	.	.	.	17	.	.	.
COC(=O)C[C@@H]1CC[C@H]2[C@@H](COc3ccc(NS(=O)(=O)c4ccccc4F)cc3C(=O)N2C)O1	/	.	.	.	/	.	/
S=C(Nc1ccccc1)OC1CCC12CCC(c1ccccc1)CC2 (configuration not stated)	/	.	.	.	/	.	/
Cc1ccc2c(c1)=C(c1sc(N(C)c3ccc(O)cc3)nc1O)C(=O)N=2	.	.	.	17.4	.	.	.
COC(=O)C1CN(CCc2ccccc2)CCS(=O)(=O)N1Cc1ccc(C(F)(F)F)cc1 (configuration not stated)	/	.	.	.	/	.	/
SMILES	TCR-CD3 inh	DDE Tn6 FP inh	mABHD4 FP	SIAE primary	HTRA1 inhibitor	DDE Tn7 FP inh	SIAE inh conf
CCOc1cc(N2CCOCC2)c(OCC)cc1NC(=O)c1ccc(NC(C)=O)cc1	.	.	.	23.2	.	.	.
CCOc1ccc(Oc2ccc(NC(=O)CSc3nncn3C)cc2)cc1	.	.	.	18.5	.	.	.
O=C(c1ccccc1Oc1ccccc1)N1CCC(Oc2cccnc2)CC1	/	.	.	19.7	/	.	.
Cc1ccc(S(=O)(=O)Nc2c(C)n(C)n(-c3ccccc3)c2=O)cc1C(=O)OC(C)C(=O)N(C)c1ccccc1 (configuration not stated)	.	.	.	21.2	.	.	.
CCOCCCNC(=S)Nc1ccc2nc(N3CCOCC3)cc(C)c2c1	.	.	.	17.4	.	.	.
O=[N+]([O-])c1ccc(O)c(/C=N/Nc2nc3ccccc3[nH]2)c1	.	.	.	18.9	.	.	.
CN1C(=O)/C(=C/c2ccc(-c3ccccc3[N+](=O)[O-])o2)SC1=Nc1ccc(Cl)c(C(=O)O)c1	.	.	.	19	.	.	.
Cc1ccc(-n2c(Cc3cccs3)nnc2SCc2ccc(C#N)cc2)cc1	/	.	.	.	/	.	/
Cc1ccccc1N1CCN(C(=O)COc2cc(=O)n(C)c3ccccc23)CC1	/	.	.	.	/	.	/
COc1cc(/C=N/Nc2nc3ccccc3[nH]2)ccc1O	.	.	.	17.9	.	.	.
CCOCCCNC(=O)CN1C(=O)CSc2cc(S(=O)(=O)N3CCCCCC3)ccc21	.	.	.	31.4	.	.	.
Cc1cc(N/N=C/c2c(O)ccc3ccccc23)nc(-c2ccccc2O)n1	.	.	.	21	.	.	.
C[C@@H]1CCN(C2CC2)S(=O)(=O)c2ccc(N3CCC[C@@H]3CO)cc2O1	/	.	.	.	/	.	/
Nc1ncnc2c1ncn2[C@@H]1O[C@H](C(=O)N[C@@H](CCc2ccccc2)C(=O)N2CCN(CC(=O)N3CCCC3)CC2)[C@@H](O)[C@H]1O	.	.	.	28.9	/	.	120.7
Brc1cc2c(cc1/C=N/Nc1nc3ccccc3s1)OCO2	.	.	.	.	.	.	/
COC(=O)[C@@]1(C(C)C)N=C(c2cc(OC)c(OC)c(OC)c2)[C@]2(O1)C(=O)N(Cc1cn(Cc3ccccc3)nn1)c1ccc(F)cc12	/	.	.	.	/	.	/
COC(=O)[C@]12C[C@H](CC(=O)NCc3ccc(OC)c(OC)c3)C(=O)N(Cc3cccc4ccccc34)C1=C[C@H](COCc1ccccc1)O[C@@H]2C	/	.	.	.	/	.	/
COc1ccc(Nc2nc(C)nc3c2nnn3Cc2ccccc2)cc1OC	.	.	.	17.4	.	.	.
N#Cc1ccc(N=c2ssnc2Cl)cc1	.	.	.	22.4	.	.	17.1
CS(=O)(=O)N[C@@H]1C[C@@H]2O[C@@H](CO)CC[C@@H]2O[C@@H]1CCc1ccc(-c2ccccc2F)cc1	/	.	.	.	/	.	/
CC1=NN(c2cccc([N+](=O)[O-])c2)C(=O)C1	.	.	.	17.3	.	.	.
Cc1ccc2c(c1)-c1c(cnn1CC(=O)NCCc1ccccc1F)CO2	/	.	.	.	/	.	/
COc1cccc(-c2nc(NC3CCCC3)c3ccccc3n2)c1O	.	.	.	29.1	.	.	.
COc1cc(/C=N/NC(=S)NC2CC3CC2C2C=CCC32)ccc1O (configuration not stated)	.	.	.	23	.	.	.
NC(=O)c1c(N)[nH]c(C(=O)c2ccccc2)c1-c1ccccc1C(F)(F)F	/	.	.	.	/	.	/
CCCCNC(=O)CS(=O)Cc1nc(-c2cccc(C)c2)oc1C (configuration not stated)	.	.	.	26	.	.	.

Assay outcomes from PubChem.
